Legend:
[1] = organism: Mus musculus; assay: Number of mice with necrosis was measured for compound along with acetaminophen showing necrosis rating of 4+ was reported.; assay type: functional
[2] = organism: Mus musculus; assay: Number of mice with necrosis was measured for compound along with acetaminophen showing necrosis rating of 0 was reported.; assay type: functional
[3] = organism: Mus musculus; assay: Number of mice with necrosis was measured for compound along with acetaminophen showing necrosis rating of 1+ was reported.; assay type: functional
[4] = organism: Mus musculus; assay: Number of mice with necrosis was measured for compound along with acetaminophen showing necrosis rating of 2+ was reported.; assay type: functional
[5] = organism: Mus musculus; assay: Number of mice with necrosis was measured for compound along with acetaminophen showing necrosis rating of 3+ was reported.; assay type: functional
[6] = organism: Mus musculus; assay: No of mice protected out of 10 against acetaminophen-induced Hepatotoxicity after 48 h; assay type: functional
Outline: (§1)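 Male Swiss-Webster mice (19–31 g) were fasted overnight with water available. They received acetaminophen 750 mg/kg (4.97 mmol/kg) ip and then, 30 min later, prodrug 2.45 mmol/kg ip. The prodrug was given in sterile water, sterile 0.1 N NaHCO3, or as a slurry in 2% CMC. Food was then restored, and animals were checked at 12, 24 and 48 h. Survivors were counted at 48 h.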

[7] = organism: Mus musculus; assay: Percentage survival of mice after 48 hr.; assay type: functional; parameters: concentration or dose not given beside the values; outline: as §1
[8] = organism: Rattus norvegicus; assay: Inhibitory effect on GSH elevation elicited by compound in rat hepatocytes in the presence of buthionine sulfoximine (BSO) (0.2 mM); assay type: functional, Hepatocyte
Outline: (§2)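 Primary rat hepatocytes pre-exposed to buthionine sulfoximine (0.20 mM) before 4 h incubation with prodrug (1.0 mM). Total GSH (GSH + GSSG) after PBS rinse and 5% sulfosalicylic acid deproteinization, by modified DTNB–glutathione reductase recycling (ΔOD 412 nm/min). Reported as nmol/10^6 cells ± SE and relative to untreated controls.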

[9] = organism: Rattus norvegicus; assay: GSH level related to controls; assay type: functional
Outline: (§3)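 Primary rat hepatocyte cultures exposed to prodrug for 4 h; medium aspirated, cells rinsed with cold PBS, deproteinized with 5% sulfosalicylic acid. Total GSH (GSH + GSSG) measured by modified DTNB–glutathione reductase recycling, from cycling rate (ΔOD 412 nm/min); expressed as nmol/10^6 cells ± SE and relative to untreated controls.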

[10] = organism: Rattus norvegicus; assay: GSH level related to controls in the presence of buthionine sulfoximine (BSO) (0.2 mM); assay type: functional; outline: as §2
[11] = organism: Rattus norvegicus; assay: In vitro increased GSH content of rat hepatocytes when incubated with compound after 4 hr at 1.0 mM concentration.; assay type: functional, Hepatocyte; outline: as §3
[12] = organism: Mus musculus; assay: No of mice protected out of 12 against acetaminophen-induced Hepatotoxicity after 48 h; assay type: functional; outline: as §1
[13] = organism: Mus musculus; assay: Number of mice with necrosis was measured for compound along with acetaminophen and number of animals showing necrosis rating of 0 was reported.; assay type: functional
[14] = organism: Mus musculus; assay: Number of mice with necrosis was measured for compound along with acetaminophen and number of animals showing necrosis rating of 1+ was reported.; assay type: functional
[15] = organism: Mus musculus; assay: Number of mice with necrosis was measured for compound along with acetaminophen and number of animals showing necrosis rating of 2+ was reported.; assay type: functional
[16] = organism: Mus musculus; assay: Number of mice with necrosis was measured for compound along with acetaminophen and number of animals showing necrosis rating of 3+ was reported.; assay type: functional
[17] = organism: Mus musculus; assay: Number of mice with necrosis was measured for compound along with acetaminophen and number of animals showing necrosis rating of 4+ was reported.; assay type: functional
[18] = organism: Mus musculus; assay: Protection of mice against acetaminophen-induced Hepatotoxicity; assay type: functional
Outline: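 Fasted male Swiss-Webster mice (19–31 g) were given acetaminophen 750 mg/kg ip, then prodrug 2.45 mmol/kg ip 30 min later. Outcomes were 48-h survival plus histology. Central-lobe liver sections came from animals found dead at 12/24/48 h or killed at 48 h. Sections were formalin-fixed and H&E-stained. Necrosis was rated blind using Mitchell's scale.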

[19] = organism: Rattus norvegicus; assay: In vitro increased GSH content of rat hepatocytes when incubated with compound after 4 hr at 2.5 mM concentration.; assay type: functional, Hepatocyte; outline: as §3

O=C(O)[C@@H]1CSC(C(O)CO)N1 (some centres undefined)
No. of animals [1]: 7 | No. of animals [2]: 0 | No. of animals [3]: 0 | No. of animals [4]: 1 | No. of animals [5]: 2 | No. of survivors [6]: 3 | Survival [7]: 30% | [GSH] [8]: 18.3 nmol/10^6 cells | GSH level [9]: 1.3 | GSH level [10]: 0.5 | [GSH] [11]: 46.1 nmol/10^6 cells

O=C(O)[C@@H]1CSC(C(O)C(O)C(O)CO)N1 (stereo in doubt; 1b)
No. of animals [1]: 7 | No. of animals [3]: 1 | No. of animals [4]: 2 | No. of survivors [6]: 4 | Survival [7]: 40% | [GSH] [8]: 19.5 nmol/10^6 cells | GSH level [9]: 1.2 | [GSH] [11]: 42.9 nmol/10^6 cells

O=C(O)[C@@H]1CSC(C(O)C(O)C(O)CO)N1 (stereo in doubt; 1c)
No. of animals [1]: 9 | No. of animals [2]: 0 | No. of animals [3]: 0 | No. of animals [4]: 0 | No. of animals [5]: 1 | No. of survivors [6]: 3 | Survival [7]: 30% | [GSH] [8]: 22.4 nmol/10^6 cells | GSH level [9]: 1.3 | GSH level [10]: 0.6 | [GSH] [11]: 45.9 nmol/10^6 cells

O=C(O)[C@@H]1CSC(C(O)C(O)C(O)CO)N1 (stereo in doubt; 1d)
No. of animals [1]: 0 | No. of animals [2]: 4 | No. of animals [3]: 2 | No. of animals [4]: 6 | No. of animals [5]: 0 | No. of survivors [12]: 12 | Survival [7]: 100% | [GSH] [8]: 16.2 nmol/10^6 cells | GSH level [9]: 1.7 | GSH level [10]: 0.5 | [GSH] [11]: 61.2 nmol/10^6 cells

O=C(O)[C@@H]1CSC(C(O)C(O)C(O)CO)N1 (stereo in doubt; 1e)
No. of animals [1]: 5 | No. of animals [2]: 3 | No. of survivors [6]: 6 | Survival [7]: 60% | [GSH] [8]: 22.6 nmol/10^6 cells | GSH level [9]: 1.6 | GSH level [10]: 0.8 | [GSH] [11]: 58.3 nmol/10^6 cells

O=C(O)[C@@H]1CSC(C(O)C(O)C(O)C(O)CO)N1 (stereo in doubt; 1f)
No. of animals [1]: 4 | No. of animals [2]: 1 | No. of animals [3]: 3 | No. of animals [4]: 2 | No. of animals [5]: 0 | No. of survivors [6]: 6 | Survival [7]: 60% | [GSH] [8]: 23.2 nmol/10^6 cells | GSH level [9]: 1.6 | GSH level [10]: 0.7 | [GSH] [11]: 58 nmol/10^6 cells

O=C(O)[C@@H]1CSC(C(O)C(O)C(O)C(O)CO)N1 (stereo in doubt; 1g)
No. of animals [1]: 7 | No. of animals [2]: 0 | No. of animals [3]: 2 | No. of animals [4]: 0 | No. of animals [5]: 1 | No. of survivors [6]: 3 | Survival [7]: 30% | [GSH] [8]: 25.4 nmol/10^6 cells | GSH level [9]: 2.1 | [GSH] [11]: 75.2 nmol/10^6 cells

O=C(O)[C@@H]1CSC(C(O)C(O)C(O)C(O)CO)N1 (stereo in doubt; 1h)
No. of animals [1]: 6 | No. of animals [2]: 3 | No. of animals [3]: 0 | No. of animals [4]: 1 | No. of survivors [6]: 4 | Survival [7]: 40% | [GSH] [8]: 18.9 nmol/10^6 cells | GSH level [10]: 0.5 | [GSH] [11]: 57.8 nmol/10^6 cells

CC(=O)Nc1ccc(O)cc1 [ACETAMINOPHEN]
No. of animals [1]: 11 | No. of animals [2]: 0 | No. of animals [3]: 0 | No. of animals [4]: 1 | No. of animals [5]: 0 | No. of survivors [12]: 2 | Survival [7]: 17%

CC(=O)N[C@@H](CS)C(=O)O [ACETYLCYSTEINE]
No. of animals [13]: 13 | No. of animals [14]: 3 | No. of animals [15]: 0 | No. of animals [16]: 1 | No. of animals [17]: 1 | Survival [18]: 17% | Survival [7]: 94% | [GSH] [19]: 45.8 nM (10e6*cells)-1

From ChEMBL document CHEMBL1123624, “Prodrugs of L-cysteine as protective agents against acetaminophen-induced hepatotoxicity. 2-(Polyhydroxyalkyl)- and 2-(polyacetoxyalkyl)thiazolidine-4(R)-carboxylic acids” (1987)
